# Reference: PubChem BioAssay AID623869 (Vanderbilt High Throughput Screening Facility, 2012)
# In all, about 2,100 compounds went through this assay and about 75 (4%) were called active.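 The calls were made as follows: active = calcium fluorescence trace judged by eye to show a response, as agonist, enhancer of the glutamate response, or inhibitor; inactive = trace judged by eye to show no response.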 For the sample, actives were picked, then their nearest neighbours and some compounds at random.
# Biological target: Metabotropic glutamate receptor 8 (Rattus norvegicus) (UniProt P70579)
# Sequence (P70579 whole entry, looked up): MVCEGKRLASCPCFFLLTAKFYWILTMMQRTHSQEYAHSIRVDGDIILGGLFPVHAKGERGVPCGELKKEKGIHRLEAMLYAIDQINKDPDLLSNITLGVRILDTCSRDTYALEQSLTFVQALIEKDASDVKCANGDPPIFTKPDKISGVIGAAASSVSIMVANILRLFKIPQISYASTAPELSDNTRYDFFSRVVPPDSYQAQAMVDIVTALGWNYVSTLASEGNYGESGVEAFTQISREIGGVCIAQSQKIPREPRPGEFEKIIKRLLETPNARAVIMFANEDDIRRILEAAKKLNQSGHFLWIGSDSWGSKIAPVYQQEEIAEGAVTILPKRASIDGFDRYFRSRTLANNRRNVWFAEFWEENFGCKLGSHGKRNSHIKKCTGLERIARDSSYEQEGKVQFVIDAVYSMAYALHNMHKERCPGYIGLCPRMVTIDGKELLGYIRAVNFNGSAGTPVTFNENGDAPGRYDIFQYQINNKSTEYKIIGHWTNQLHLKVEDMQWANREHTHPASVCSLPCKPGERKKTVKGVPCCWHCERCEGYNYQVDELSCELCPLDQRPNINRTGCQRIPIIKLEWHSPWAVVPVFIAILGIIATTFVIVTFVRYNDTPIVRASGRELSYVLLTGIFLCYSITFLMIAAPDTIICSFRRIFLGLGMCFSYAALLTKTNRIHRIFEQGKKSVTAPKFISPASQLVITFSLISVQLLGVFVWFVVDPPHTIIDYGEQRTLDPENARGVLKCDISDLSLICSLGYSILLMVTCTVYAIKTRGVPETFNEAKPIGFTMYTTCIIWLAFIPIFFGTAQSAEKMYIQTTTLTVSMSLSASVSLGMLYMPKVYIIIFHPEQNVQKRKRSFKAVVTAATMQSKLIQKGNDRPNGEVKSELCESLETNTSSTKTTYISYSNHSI
# Assay: rat mGlu8 modulation via Gqi9 calcium signal, confirmation, counter-screen for GIRK activator project, cell-based, HEK293 rmGlu8, Gqi9 chimera, Fluo-4 calcium (AID 623869)
# Details: HEK293 rmGlu8/Gqi9 calcium flux, Fluo-4 fluorescence; glutamate at EC20 added after compound
# Outline: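 Material: rat mGlu8 HEK-293 cells with transient Gqi9; medium: HEPES-buffered HBSS, pH 7.4; reagent: EC20 glutamate; dosing: one dose, 20 µM addition solution, 0.2% DMSO; incubation: compound 4 min before glutamate, then 2 min recording; measured by: Fluo-4 calcium fluorescence, 1 Hz; evaluation: F/F0 fluorescence traces judged visually for each well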
row,Structure (SMILES),outcome
1,Cc1ccc(C)c(OCC(=O)Nc2nc3ccc([N+](=O)[O-])cc3s2)c1C,inactive; 0
2,O=C(N/N=C1/C(=O)c2cccc3cccc1c23)c1ccc(Cl)cc1,inactive; 0
3,O=C(NC(=S)N(CCCCO)C1CCCCC1)c1sc2ccccc2c1Cl,inactive; 0
4,C/C(=N\NC(=O)c1ccc(Cl)cc1)c1ccc(Br)s1,inactive; 0
5,COc1ccc(C)cc1NC(=O)C(=O)NNC(=O)c1ccco1,inactive; 0
6,O=C(NC(Nc1nc2ccc([N+](=O)[O-])cc2s1)(C(F)(F)F)C(F)(F)F)c1ccccc1Cl,active; -1
7,CCOC(=O)c1ccccc1NC(=O)CSc1nnc(Cc2cccn2C)n1-c1ccc(C)cc1,inactive; 0
8,Brc1ccccc1C1=Nn2c(nnc2-c2ccccc2)SC1,inactive; 0
9,CC(C)(C)C(=O)NC(=S)NNC(=O)c1sc2ccccc2c1Cl,active; 1
10,c1ccc(Cc2nnc(-c3ccccc3)o2)cc1,active; -1
11,CCC1c2ccc(C)n2CCN1C(=O)Nc1ccccc1C(=O)OC (stereo unspecified),active; 2
12,Cc1ccc(C(=O)Nc2nc(-c3ccccc3)c(-c3ccccc3)o2)cc1,inactive; 0
13,COC(=O)C1=NN(C(=O)c2ccc(Cl)cc2)C(O)(c2ccccc2)C1 (stereo unspecified),inactive; 4
14,CC(C)NC(=S)NC(=O)c1ccc(Cl)cc1Cl,inactive; 0
15,Cn1c(=O)c2c(nc3sccn32)n(C)c1=O,inactive; 0
16,C=CCN(CC=C)C(=S)NC(=O)c1ccc(C)c(Br)c1,inactive; 0
17,CSc1nc(N2CCOCC2)c2c(c1C#N)CC(C)(C)OC2,inactive; 0
18,Cc1ccc(-c2cc(-c3n[nH]c(=S)o3)c3ccccc3n2)cc1,inactive; 0
19,CCCc1cc(-c2n[nH]c(=S)n2Cc2ccccc2)cs1,active; -1
20,COc1ccc(/C=C2\SC(=O)NC2=S)cc1OC,active; 2
21,COc1ccccc1/C=C/C(=O)NC(=S)N(C)C1CCCCC1,inactive; 0
22,C=CCn1c(=S)[nH]c2ccccc2c1=O,inactive; 0
23,Cc1ccc(-c2csc3nc[nH]c(=S)c23)cc1C,inactive; 0
24,Cc1sc2ncnc(SCc3ccco3)c2c1C,inactive; 0

row,Structure (SMILES),outcome
1,O=c1c2ccccc2nc(-c2cccc(Cl)c2)n1O,inactive; 0
2,Cc1ccc2c(c1)NC(=O)CC(c1ccccc1)=N2,active; 2
3,CSc1ccccc1NC(=O)Nc1ccc(Cl)cc1,inactive; 0
4,CC(C)CNC(=S)NC(=O)c1ccc([N+](=O)[O-])cc1,inactive; 0
5,CCc1cc(C(=O)NNC(=S)Nc2cc(C)ccc2C)cs1,inactive; 0
6,O=C(NN=C(Cc1ccccc1)Cc1ccccc1)c1ccc(F)cc1,inactive; 0
7,O=C(Nc1nc(-c2ccccc2)c(-c2ccccc2)o1)c1ccc(F)cc1,inactive; 0
8,COc1ccccc1C(=O)NNC(=S)NC(=O)c1sc2ccccc2c1Cl,active; 1
9,CCN(c1ccccc1)S(=O)(=O)c1ccc(NC(=S)NC(=O)c2ccc(Br)o2)cc1,inactive; 0
10,COc1ccc(CCNC(=O)CSc2nnc(-c3ccc(F)cc3)c3ccccc23)cc1OC,inactive; 0
11,O=C(NNc1nc2ccccc2nc1C(F)(F)F)c1ccccc1,inactive; 0
12,S=C(Nc1ccc(Cl)cc1)c1nc2ccccc2[nH]1,inactive; 0
13,COC(=O)c1ccccc1NC(=S)NC(=O)c1ccccc1,inactive; 0
14,Cc1ccccc1NC(=S)NC(=O)CCc1ccccc1,inactive; 0
15,O=C(CNC(=S)NC(=O)c1cccs1)c1ccccc1,inactive; 0
16,CCOC(=O)c1ccc(NC(=S)NC(=O)COc2ccccc2)cc1,inactive; 0
17,CCOC(=O)c1ccccc1NC(=O)CSc1nnc(COc2ccccc2C)n1C,inactive; 0
18,O=C(c1ccco1)N1CCN(C(=O)c2cnn3c2NC(c2cccs2)CC3C(F)(F)F)CC1 (stereo unspecified),inactive; 0
19,CCOc1ccc(-c2nc(-c3cccnc3)no2)cc1OCC,active; 2
20,Cc1ccc(C)c(NC(=S)NNC(=O)c2csc3c2CCC(C)C3)c1 (stereo unspecified),inactive; 0
21,O=C(c1cc(-c2ccccc2)on1)N1CCCC1,inactive; 0
22,O=[N+]([O-])c1ccc(/C=N/NC(=S)Nc2ccccc2F)o1,inactive; 0
23,O=C(NC(=S)NNC(=O)c1cccs1)c1ccc(Br)o1,active; 1
24,CCOc1ccc2nc(/N=C/c3c(C)[nH]n(-c4ccccc4)c3=O)sc2c1,inactive; 0

row,Structure (SMILES),outcome
1,CCCCN(CCCC)C(=S)NC(=O)C(C)(C)C,inactive; 0
2,Cc1cc(NC(=O)Nc2ccccc2)n(-c2ccccc2)n1,inactive; 0
3,O=C(NC(=S)N1CCCc2ccccc21)c1ccc(Cl)cc1,inactive; 0
4,Cc1cc(C)c2nc(NC(=O)c3cc(C)on3)sc2c1,inactive; 0
5,Cc1ccc(Nc2cc(C)nn2-c2nc(C)cc(=O)[nH]2)cc1,active; -1
6,Cc1ccc(C(=O)N/N=C(/CC(=O)c2cccs2)C(F)(F)F)cc1,active; -1
7,COC(=O)c1c(NS(=O)(=O)c2cccs2)sc2c1CCCC2,inactive; 0
8,O=C1Nc2ccccc2C12OCC1(CO2)COC2(OC1)C(=O)Nc1ccccc12 (stereo unspecified),active; 2
9,O=c1c2ccc(Cl)cc2nc(-c2cccc(C(F)(F)F)c2)n1O,inactive; 3
10,O=c1c2ccccc2[nH]c(=S)n1CCCN1CCN(C2CCCCC2)CC1,inactive; 0
11,CCCc1nnc2n1N=C(c1ccc(OC)c(OC)c1)CS2,active; 2
12,Cc1ccc(C)c(NC(=S)NNC(=O)c2csc3c2CCCC3)c1,inactive; 0
13,Cc1ccc(C(=O)NC(=S)Nc2ccccc2C(F)(F)F)cc1,inactive; 0
14,COc1ccc2nc(/N=C/c3c(C)[nH]n(-c4ccc(C)cc4)c3=O)sc2c1,inactive; 0
15,CCN(CC)C(=O)CSc1nc2ccccc2c(=O)n1-c1ccccc1OC,inactive; 0
16,O=C(Nc1ccccc1)c1ccccc1NS(=O)(=O)c1ccc(Cl)s1,active; 1
17,CCn1c(O)c(N=NC(=O)CNc2cccc(C)c2)c2ccccc21,inactive; 0
18,O=C(Nc1nnc(-c2ccc3c(c2)CCCC3)o1)c1ccccc1,inactive; 4
19,S=c1[nH]nc(-c2cc3c(s2)-c2ccccc2CC3)o1,active; -1
20,CC(Oc1ccc2ccccc2c1)C(=O)NNC(=S)NC(=O)c1ccco1 (stereo unspecified),inactive; 4
21,O=C(NC(=S)N1CCCCC1)c1cccs1,inactive; 0
22,CCc1cc2cccc(C)c2nc1SCC(=O)c1ccc(NC(C)=O)cc1,inactive; 0
23,O=C(NC(=S)Nc1ccc(N2CCOCC2)c(Cl)c1)c1cncc(Br)c1,inactive; 0
24,O=C(N/C(=N\O)c1ccccc1)Nc1ccc(Cl)cc1,active; 2

row,Structure (SMILES),outcome
1,COC(=O)c1ccccc1NC(=S)NC(=O)COc1ccccc1,inactive; 0
2,Cc1ccccc1NC(=S)NC(=O)c1cncc(Br)c1,inactive; 0
3,O=C(NC(=S)N1CCCc2ccccc21)c1ccc([N+](=O)[O-])cc1,inactive; 0
4,COc1ccc(CN(CCC#N)C(=S)NC(=O)c2ccccc2)cc1,inactive; 0
5,Cc1ccccc1NC(=S)NNC(=O)c1csc2c1CCC(C)C2 (stereo unspecified),inactive; 0
6,COC(=O)CSC1=NS(=O)(=O)c2ccccc21,active; -1
7,CCOC(=O)C1=C(C)Nc2nnnn2C1c1ccccc1Cl (stereo unspecified),inactive; 0
8,Cc1ccc(-n2ncc3c(SCc4ccccc4)ncnc32)cc1,inactive; 0
9,COC(=O)CSc1nc2ncccc2[nH]1,inactive; 0
10,O=S(=O)(Nc1ccccc1N1CCCCC1)c1ccc(Cl)s1,inactive; 0
11,CCOC(=O)Cc1csc(NC(=S)NC(=O)c2ccccc2Br)n1,inactive; 0
12,CCCn1c(=O)c2ccccc2n2c(SCc3nc4ccccc4s3)nnc12,inactive; 0
13,Cc1ccccc1-n1c(SCc2ccccn2)nc2n[nH]c(C)c2c1=N,active; 2
14,COc1ccc2nc(/N=C/c3c(C)[nH]n(-c4ccc(C)cc4C)c3=O)sc2c1,inactive; 2
15,CCNC(=S)Nc1scc(-c2ccccc2)c1C(=O)OCC,inactive; 0
16,c1cc2c(cc1C1=Nn3c(nnc3C3CCCCC3)SC1)OCO2,inactive; 0
17,S=c1nc(-c2ccc(Br)cc2)oc2c1CCCC2,inactive; 0
18,CC1=NCCN1S(=O)(=O)c1cc(Cl)ccc1Cl,inactive; 0
19,O=C(NC(Nc1nc2ccc([N+](=O)[O-])cc2s1)(C(F)(F)F)C(F)(F)F)c1ccccc1,inactive; 4
20,FC(F)(F)c1cnc(NNC(=S)Nc2ccccc2Cl)c(Cl)c1,active; 1
21,Cc1cc([N+](=O)[O-])ccc1-c1ccc(C2Nc3ccccc3C(=O)N2O)o1 (stereo unspecified),active; 2
22,O=C(NC(=S)Nc1ccccn1)c1ccco1,inactive; 0
23,Cc1cc(C)c2nc(SCC(=O)NCCC3=CCCCC3)cc(C)c2c1,inactive; 0
24,CCCc1ccc(C(=O)N2CCN(c3ccccc3OCC)CC2)cc1,inactive; 0

row,Structure (SMILES),outcome
1,Cc1cccc(N2C(=O)CS/C2=N\NC(=O)c2ccc(Cl)cc2)c1C,active; 2
2,Cc1[nH]n(-c2ccc(Cl)cc2)c(=O)c1/C=N/c1nnc(-c2ccccc2)s1,inactive; 0
3,O=C(NC(=S)N1CCN(Cc2ccc3c(c2)OCO3)CC1)c1cccc(Br)c1,inactive; 0
4,CC12CC3CC(C)(C1)CC(C(=O)NC(=S)N1CCCCC1)(C3)C2,inactive; 0
5,Cc1ccccc1C(=O)NNC(=O)C(=O)Nc1cccc(Cl)c1C,inactive; 0
6,CCc1ccc2c(c1)c(N=NC1=NC(=O)CS1)c(O)n2C,inactive; 0
7,COc1cc(/C=C2/SC(=S)NC2=O)ccc1OS(=O)(=O)c1ccc(C)cc1,inactive; 0
8,CCOc1ccc2nc(/N=C/c3c(C)[nH]n(-c4ccc(C)cc4)c3=O)sc2c1,inactive; 0
9,Fc1ccc(/C=N/n2c(-c3cccs3)n[nH]c2=S)cc1,inactive; 0
10,CC(=O)c1c(N2CCCC2)[nH]c(-c2ccccc2)nc1=S,active; 2
11,O=C(NNC(=O)c1sccc1-n1cccc1)c1ccc(Cl)cc1,inactive; 0
12,CCNC(=S)Nc1nc2c(cc1C(=O)OCC)CCCC2,active; 2
13,CCOc1ccc(-c2nc(-c3ccc(OC)c(OC)c3)no2)cc1OCC,inactive; 0
14,CC(C)(C)c1ccc(C(=O)NC(=S)Nc2nc3c(s2)CCCC3)cc1,active; 2
15,CCSc1ccccc1C(=O)Nc1cccnc1,inactive; 0
16,CC1(C)Cc2c(sc3[nH]c(=S)n(Cc4ccco4)c(=O)c23)CO1,inactive; 0
17,CSc1nc(-c2ccccc2)[nH]c(=S)c1C(C)=O,inactive; 0
18,O=C1NC(=O)/C(=C\c2ccccc2Oc2ccc(F)c(F)c2)S1,inactive; 0
19,COC(=O)c1ccccc1NC(=S)NC(=O)c1ccc(C)cc1,inactive; 0
20,CCc1c(C)c(C#N)c2nc3ccccc3n2c1NCc1ccco1,inactive; 0
